WT yeast gro inh – growth inhibition of WT yeast, mitochondrial fusion screen; 190,000 compounds, 2.1% hits; mitochondrial fusion phenotypic screen, WT strain; inhibition, % at 10 µM; AID 1362; in the data active means inhibition above about 58%; tested in S. cerevisiae
Yeast life ext – yeast lifespan extension | S. cerevisiae growth with nicotinamide, OD615; deaD strain in restrictive glucose medium | inhibition of the nicotinamide effect, % at 10 µM | 130,000 compounds, 0.68% hits;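 active means inhibition above a set limit, placed 3 SD over the median of all compounds, cut at about 26% in these data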
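Material: Modified budding yeast, DeaD strain | Medium: Restrictive glucose medium | Probe or stimulus: 1.5 mM nicotinamide | Dosing: Single dose 10 µM compound, 0.25% DMSO | Times: 48 h at 30 °C | Technique: OD615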
RAM network inh – inhibitors of the yeast RAM network; S. cerevisiae dse1pr::URA3 reporter, 5-FOA growth OD615, 2 d; analog-sensitive cbk1-as2 kinase mutant strain; inhibition, % at 50 µM; 190,000 compounds, 1.8% hits; AID 868;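 active means inhibition above a set limit, 3 SD over mean compound inhibition, cut at about 8.4% in these data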;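 further: inhibition rescues growth on 5-FOA so higher OD means more RAM inhibition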
BB579 growth dn – chemicals that inhibit yeast BB579 growth in restrictive medium (lifespan-shortening candidates); S. cerevisiae BB579 growth, OD615, 48 h; inhibition, % at 10 µM; 140,000 compounds, 0.51% hits;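 active means inhibition above a set limit, 3 SD over the mean compound inhibition, cut at about 44% in these data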
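Detection: OD615 turbidity measurement; Material: Saccharomyces cerevisiae DeaD strain BB579, replicative lifespan model yeast; Timing: 48 h exposure, 30 °C; Doses: single 10 µM dose; Medium: CSMM-D restrictive synthetic medium containing dextrose (glucose); Controls: amphotericin B at 10 µg/mL as positive control.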
KCC2 mod – modulates chloride dependent transport by human KCC2. Q9H2X9. KCC2 cells, thallium flux FluoZin-2 fluorescence. B-score of Tl+ flux slope (higher = more flux/activation; lower = inhibition) at 10 µM. 190,000 compounds, 2.2% hits. AID 1456;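 active means thallium flux slope and its plate-corrected score both differing from the plate sample mean at a set confidence after two filtering rounds, in either direction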;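 further: slope of fluorescence scaled to starting intensity during 10 to 20 s after thallium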
Target sequence (Q9H2X9 whole entry, looked up): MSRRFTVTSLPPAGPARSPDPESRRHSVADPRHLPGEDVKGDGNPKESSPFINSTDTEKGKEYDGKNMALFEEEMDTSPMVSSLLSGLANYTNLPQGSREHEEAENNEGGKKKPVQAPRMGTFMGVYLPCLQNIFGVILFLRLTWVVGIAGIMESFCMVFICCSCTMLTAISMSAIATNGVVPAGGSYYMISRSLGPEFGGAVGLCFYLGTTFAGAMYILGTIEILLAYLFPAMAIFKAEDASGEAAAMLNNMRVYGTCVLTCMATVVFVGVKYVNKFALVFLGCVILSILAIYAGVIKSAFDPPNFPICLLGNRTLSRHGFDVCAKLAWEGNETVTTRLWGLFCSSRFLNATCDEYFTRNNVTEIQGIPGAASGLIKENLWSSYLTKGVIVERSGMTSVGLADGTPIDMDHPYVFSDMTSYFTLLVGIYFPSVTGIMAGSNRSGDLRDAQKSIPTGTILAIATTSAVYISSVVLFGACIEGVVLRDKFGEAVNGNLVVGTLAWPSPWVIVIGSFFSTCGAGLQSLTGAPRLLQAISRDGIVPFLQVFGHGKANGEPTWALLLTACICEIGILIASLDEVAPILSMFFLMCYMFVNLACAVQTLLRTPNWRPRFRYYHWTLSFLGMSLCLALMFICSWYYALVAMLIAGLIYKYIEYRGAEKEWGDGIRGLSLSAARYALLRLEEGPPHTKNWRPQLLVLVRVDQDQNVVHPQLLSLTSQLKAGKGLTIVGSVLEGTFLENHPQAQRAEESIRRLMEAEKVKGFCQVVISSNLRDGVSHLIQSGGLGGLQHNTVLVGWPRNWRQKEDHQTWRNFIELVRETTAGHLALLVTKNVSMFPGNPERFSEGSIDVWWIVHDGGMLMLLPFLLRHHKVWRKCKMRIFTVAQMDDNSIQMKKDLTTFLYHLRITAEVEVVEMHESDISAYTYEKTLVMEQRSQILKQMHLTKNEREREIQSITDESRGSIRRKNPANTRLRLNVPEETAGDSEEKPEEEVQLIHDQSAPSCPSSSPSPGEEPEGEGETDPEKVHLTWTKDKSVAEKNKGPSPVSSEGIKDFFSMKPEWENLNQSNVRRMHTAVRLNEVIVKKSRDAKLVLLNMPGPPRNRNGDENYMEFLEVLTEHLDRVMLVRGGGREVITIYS
Large screens that a line does not name were inactive. The list is not random: actives were taken first. Their share in the collection is about 5.5%.

CCOC(=O)c1c(C)[nH]c(C)c1C(=O)CSc1nc2ccccc2c(=O)n1-c1ccc(F)cc1	none (no result: Yeast life ext, BB579 growth dn)
Cc1ccc(C2CC(c3cccs3)=NN2C(=O)CSC2=NN3CCCC(=O)N=C3S2)cc1 (configuration not stated)	none
COCCN(C(=O)Cc1cccs1)C(C(=O)NCc1ccc(OC)cc1)c1ccccc1 (configuration not stated)	WT yeast gro inh 99 (no result: KCC2 mod)
COc1ccc(-c2ccc(-c3noc(C)n3)c(OC)n2)cc1	none (no result: KCC2 mod)
CS(=O)(=O)c1nc2ccccc2n1Cc1ccccc1	WT yeast gro inh 94
COc1ccc2nc(NC(=O)C(NS(=O)(=O)c3cccs3)C(C)C)sc2c1 (configuration not stated)	RAM network inh 8.8 (no result: KCC2 mod)
O=C1/C(=C/c2cccs2)Sc2ccccc21	none
CCc1ccc(CC2S/C(=C(\C#N)C(C)=O)NC2=O)cc1 (configuration not stated)	Yeast life ext 44.5
COc1cc(SC)ccc1C(=O)NCCOc1ccc(C)c(C)c1	WT yeast gro inh 63.8
O=C(/C=C/c1ccccc1)CC(O)(c1ccccc1)C(F)(F)F (configuration not stated)	Yeast life ext 35
Cc1ccccc1Cn1c(Cc2ccccc2)nc2ccccc21	WT yeast gro inh 77
C[C@]12CCC3C(CC=C4C[C@@H](O)CC[C@@]43C)C1CCC2[C@]1(C)CCC(=O)O1 (some centres not stated)	none
CCCOc1ccc(-c2nn(-c3ccccc3)cc2/C=C2\SC(=S)N(C3CCS(=O)(=O)C3)C2=O)cc1 (configuration not stated)	none
Cc1cc(Cl)ccc1OCC(=O)N1CCCCC1	none
Cc1nc(NC(=S)NC(=O)c2cccs2)sc1C(=O)N(C)C	none
CN1C(=O)C2(NC(=O)c3ccccc3N2C)c2ccccc21 (configuration not stated)	none (no result: WT yeast gro inh, Yeast life ext, RAM network inh, BB579 growth dn)
CC(C)(C)NC(=O)c1nc2ccccc2s1	none
O=C(NC(NNc1ccc([N+](=O)[O-])cc1)(C(F)(F)F)C(F)(F)F)c1ccc(Cl)cc1	WT yeast gro inh 78
O=C(Nc1ccc(Cl)c(S(=O)(=O)Nc2ccccc2Cl)c1)c1cccs1	WT yeast gro inh 83.8
CS(=O)(=O)N(Cc1ccc(C(=O)Nc2ccccc2Sc2ccccc2)cc1)c1ccccc1	none
CCOC(=O)CC(=O)CSc1nc(C)nc2c1oc1ccccc12	WT yeast gro inh 83
CC(C)N1C2OC(C3OC4C(O3)N(C(C)C)S(=O)(=O)N4C(C)C)OC2N(C(C)C)S1(=O)=O (configuration not stated)	WT yeast gro inh 63 (no result: KCC2 mod)
O=c1c2ccccc2c(-c2ccc(Cl)cc2)nn1-c1ccccc1	none
O=C(CC1CC2CCC1C2)Nc1nc(-c2ccccn2)cs1 (configuration not stated)	WT yeast gro inh 74 (no result: Yeast life ext, BB579 growth dn)
Cc1ccccc1NC1=C(Cl)C(=O)OC1OC(=O)c1ccccc1C (configuration not stated)	WT yeast gro inh 68.1 (no result: Yeast life ext, BB579 growth dn)
O=C(/C=C/c1ccccc1)NC(NC(=S)Nc1ccc(Cl)cc1)C(Cl)(Cl)Cl (configuration not stated)	RAM network inh 10 (no result: KCC2 mod)
O=C(N/N=C/C=C/c1ccccc1)C1CC1c1ccccc1 (configuration not stated)	WT yeast gro inh 64 (no result: Yeast life ext, KCC2 mod)
O=C(CCCCl)Oc1ccc2cc(-c3ccc4ccccc4n3)c(=O)oc2c1	none
CNc1ccc(/C=C/C(=O)c2ccc3c(c2)OCCO3)cc1[N+](=O)[O-]	RAM network inh 9.0
COc1ccc2ccc3c(c2c1)N=C[C@]1(O3)N(C)c2ccccc2C1(C)C	WT yeast gro inh 75
O=c1[nH]cnc2c1c(-c1ccccc1)cn2-c1ccc(Br)cc1	WT yeast gro inh 71
Cc1sc2nc(CN(C(=O)NC3CCCCC3)C3CCCC3)[nH]c(=O)c2c1C	none (no result: Yeast life ext)
N=C1C(c2nc3ccccc3s2)=C(O)CN1NC(=O)c1ccccc1[N+](=O)[O-]	none (no result: Yeast life ext, BB579 growth dn)
COc1ccc(C)cc1NC(=O)C(c1ccccc1)N1CCNC(=O)C1 (configuration not stated)	none (no result: Yeast life ext, BB579 growth dn)
Cc1noc(C)c1COC(=O)CCOc1ccccc1	none
Cc1ccc(-n2nc(C)c3cc(C(=O)O)sc32)cc1	none
C/C=C/C(=O)OCC(=O)Nc1nc2ccc(C)cc2s1	Yeast life ext 49
CCc1c(C(=O)NCCc2ccc(OC)c(OC)c2)[nH]c(C)c1C(C)=O	Yeast life ext 47
CCN1CCN(c2nc3ccccc3nc2C(C#N)S(=O)(=O)c2ccc(C)cc2)CC1 (configuration not stated)	none
Cc1ccc(CN2CCN(/N=C/c3ccc(C)s3)CC2)cc1	none
N/C(Cc1ccc(Cl)cc1Cl)=N\OC(=O)c1cccs1	BB579 growth dn 100
Cc1nn(-c2ccc(F)cc2)c2sc(C(=O)O)cc12	BB579 growth dn 43
COc1ccc(C)cc1NC(=O)C(=O)NNC(=O)c1ccco1	KCC2 mod 21
CCCOC(=O)c1ccc(Oc2cn[nH]c2-c2ccc(OCC)cc2O)cc1	BB579 growth dn 64 (no result: KCC2 mod)
COc1cc(OC)c2c(c1)C(=O)OC2	none
CC(OC(=O)Cc1coc2ccc3ccccc3c12)C(=O)Nc1ncc(Cl)cc1Cl (configuration not stated)	none
CCOc1[nH]n(-c2ccc(Cl)cc2)c(=O)c1C=Nc1ccc(Cl)cc1	none
CNS(=O)(=O)c1cccc(C(=O)OCC(=O)Nc2ccc(-c3nc4ccc(C)cc4s3)cc2)c1	RAM network inh 11.3 (no result: Yeast life ext, BB579 growth dn)
CN(Cc1cn(C)c2ccccc12)C(=S)Nc1cc(F)cc(F)c1	none
Cc1ccc(-c2csc3nc[nH]c(=S)c23)cc1C	KCC2 mod 43
CC1(C)C2CCC1(C)C(OC(=O)CC(=O)O)C2 (configuration not stated)	WT yeast gro inh 64
Cc1cccc2sc(N(CCCN(C)C)C(=O)COc3ccc(Cl)cc3)nc12	WT yeast gro inh 90 (no result: Yeast life ext, BB579 growth dn)
Cc1ccc2sc(N(CCCN(C)C)C(=O)CN3C(=O)c4ccccc4C3=O)nc2c1C	WT yeast gro inh 94 (no result: Yeast life ext, BB579 growth dn)
CC(=O)N1CCN(c2ccc(NCc3ccc(C)cc3)cc2)CC1	none
Cc1ccc(C2c3c(oc4ccccc4c3=O)C(=O)N2c2nncs2)cc1 (configuration not stated)	none (no result: WT yeast gro inh, Yeast life ext, RAM network inh, BB579 growth dn)
CC(C)NC(=O)NC(=O)COC(=O)c1cccc(OC(F)F)c1	none (no result: Yeast life ext, BB579 growth dn)
CCOc1cc(C2/C(=C(/O)c3ccc(OC(C)C)cc3)C(=O)C(=O)N2CCCOC)ccc1O (configuration not stated)	RAM network inh 8.5
COc1ccc(C2CCCN2C(=O)Nc2ccccc2)cc1OC (configuration not stated)	none
O=C(CSc1cn(Cc2ccccc2)c2ccccc12)NCc1ccc(F)cc1	none
CCCCn1c(NC(=S)Nc2ccccc2)nc2ccccc21	KCC2 mod 47
COc1cccc(/C=C2/NC(=O)NC2=O)c1OCC(=O)Nc1ccccc1	none (no result: Yeast life ext, BB579 growth dn)
COc1cccc2c(=O)c3c(cnn3C)n(C)c12	BB579 growth dn 74
Cc1ccc2nc(-c3ccc(NS(=O)(=O)c4ccc(F)cc4)cc3)sc2c1	BB579 growth dn 90.7
CCOc1ncccc1C(=O)Nc1cccc(Cl)c1Cl	none (no result: Yeast life ext, BB579 growth dn)
COc1ccc(C(C#N)c2ccc(=O)[nH]n2)cc1 (configuration not stated)	none (no result: Yeast life ext, BB579 growth dn)
O=C(O)CSCc1cnn(-c2ccccc2)c1-n1cccc1	none
O=C(c1ccc(Br)o1)N(Cc1ccccc1)Cc1ccccc1	WT yeast gro inh 79
